# Experimental data pooled from the literature.
# Compare with care: the assays were run in different laboratories.
# Read-out: cell growth or viability
Compound,cell line,technique,tested at,time,measurement,value
Oc1ccc(Nc2nc(-c3ccc(Cl)cc3)cs2)cc1,UACC-903,MTS,,48 h,IC50,59.1 µM
Cc1cc(=O)oc2ccc(-c3cc(-c4ccc(Cl)cc4)nc(N)n3)c(O)c12,KB,MTT,32 µg/mL,72 h,inhibition,54%
C=CC(=O)N1CCC[C@@H](n2nc(-c3ccc(Oc4ccccc4)cc3)c3c(N)ncnc32)C1,U-937,ATP luminescence,,72 h,GI50,6.4 µM
COC(=O)COc1ccc(NC(=O)C2(c3ccc(Cl)cc3)CC2)cc1Br,U-937,ATP luminescence,,72 h,GI50,1.6 µM
Cc1cc(=O)oc2ccc(-c3cc(-c4cccs4)nc(N)n3)c(O)c12,KB,MTT,128 µg/mL,72 h,inhibition,17%
COC(=O)COc1ccc(NC(=O)C2(c3ccc(Cl)cc3)CC2)c(C)c1,U-937,ATP luminescence,,72 h,GI50,6 µM
COc1cc(-c2ccc(-c3ccc(C(=N)N)nc3)s2)cc(OC)c1OC,IGROV-1,SRB,,,GI50,2.63 µM
C=CC(=O)N1CCN(c2nc(=O)n(-c3c(C)ccnc3C(C)C)c3nc(-c4c(O)cccc4F)c(F)cc23)[C@@H](C)C1,LS-513,,,5 days,EC50,> 10 µM
Cc1cc(=O)oc2ccc(-c3cc(-c4ccccc4)nc(N)n3)c(O)c12,KB,MTT,8 µg/mL,72 h,inhibition,0%
COC(=O)COc1cccc(NC(=O)C2(c3cccc(Br)c3)CC2)c1,U-937,ATP luminescence,,72 h,GI50,3.5 µM
CC(C)C[C@H](NC(=O)[C@H](Cc1ccccc1)NC(=O)c1cnccn1)B(O)O,SNU1,ATP luminescence,,,IC50,0.014 µM
CC#CC(=O)N1CC[C@@H](n2cc(-c3ccc(Oc4c(F)cccc4F)cc3)c3c(N)n[nH]c(=O)c32)C1,MINO,ATP luminescence,,72 h,GI50,5.18 µM
COC(=O)COc1ccc(NC(=O)C2(c3ccc(F)cc3)CC2)cc1,U-937,ATP luminescence,,72 h,GI50,5.9 µM
Cc1cc(=O)oc2ccc(-c3cc(-c4cccc(Cl)c4)nc(N)n3)c(O)c12,KB,MTT,32 µg/mL,72 h,inhibition,16%
